# The source made the active and inactive calls.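 The calls were made as follows, unless noted: active = inhibition at or above 50% at 10 µM; inactive = inhibition below 50%.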
# What was measured:
# [1] = inhibitors of TNFa-induced NFkB p65 translocation, primary screen, imaging, HUVEC, MLSMR starter and 10KST1 sets (AID 438;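 active = inhibition above 20% together with a positive visual image hit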;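 also: compound added about 3h40 before a 20 min TNFalpha stimulation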;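 as to inhibition: signal is the nuclear over cytoplasmic p65 intensity ratio per well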); conditions: HUVEC TNFa-induced p65 nuclear translocation; cell count: measured here: nuclei count (cytotoxicity indicator), at 2.08 µM; inhibition: at 2 µM, stronger effect = higher value, 0% TNFa-plus-vehicle, 100% no-TNFa wells
# [2] = inhibitors of mutant huntingtin aggregation, primary screen, imaging, exon1htt(103Q)mCFP cells, high-content imaging (AID 483;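 active = visual image review flags a hit and inhibition of aggregation exceeds 20%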;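 also: compound exposure lasted 3 days before fixation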;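 as to nuclei count: percent of the per-plate median nuclei count of sample wells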); conditions: exon1htt(103Q)mCFP cell line, aggregate imaging, at 2 µM; inhibition of aggregation: stronger effect = higher value; nuclei count: measured here: cell count, toxicity
# [3] = inhibitors of E-selectin induction by TNFa, primary screen, imaging, HUVEC, immunofluorescence, MLSMR starter and 10KST1 sets (AID 487;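 active = visually confirmed hit in the image check and inhibition above 20%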;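 as to inhibition: signal is fraction of cell area covered by stained E-selectin grains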;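 as to nuclei count: 100% = median nuclei count of all wells on the same plate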); conditions: HUVEC TNFalpha-induced E-selectin immunofluorescence imaging, at 2 µM; inhibition: stronger effect = higher value; nuclei count: measured here: cell number, toxicity
# [4] = target: Voltage-gated potassium channel subunit beta-2 (Rattus norvegicus) (UniProt P62483); test: KvBeta enzyme negative modulators, primary screen, biochemical, NADPH fluorescence (AID 622;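 active = fluorescence slope higher than the sample average by over 3 SD, cut at about -0.22 in these data, passing the limit was not always enough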;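 also: slope of raw intensity against log time taken from 70 to 1610 s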); conditions: recombinant KvBeta, 4-cyanobenzaldehyde reduction, at 10 µM, stronger effect = higher value
# [5] = target: Voltage-gated potassium channel subunit beta-2 (Rattus norvegicus) (UniProt P62483); test: KvBeta positive modulators, primary screen, biochemical, NADPH fluorescence (AID 623;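 active = NADPH fluorescence slope more negative than the mean of all samples by about 3 SD, 99.7% confidence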;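 also: fluorescence intensity change per second fitted from 20 to 320 s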); conditions: Recombinant KvBeta, NADPH fluorescence decrease slope, 10 min; at 10 µM; stronger effect = lower value
# [6] = target: Alpha-2C adrenergic receptor (Homo sapiens) (UniProt P18825); test: modulators of alpha2C/GIRK thallium flux, primary screen, cell-based, HEK293 alpha2C/GIRK1/2 (AID 624;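 active = fluorescence slope after compound addition differing from the mean of all screened samples at 99.7% confidence, in either direction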;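 also: slope of fluorescence ratio to pre-addition baseline per second over 15 to 24 s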); conditions: thallium flux BTC fluorescence, at 10 µM, actives lie on both sides
# [7] = inhibitors of larval lipid processing in zebrafish, primary screen, whole organism, PED6 fluorescence, gall bladder and intestine (AID 686;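 active = a full or partial loss of lipid-probe fluorescence in the fish gall bladder, intestine or both, judged by eye; inactive = no fluorescence loss, or compound toxic to the fish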;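 also: larvae 5 to 7 days old with five fish per well; signal comes from phospholipase A2 cleavage of quenched PED6 carried via bile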); conditions: Zebrafish larvae PED6 lipid processing, fluorescence scoring; screened at 20 µM (by protocol)
# In short: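 Incubation: overnight exposure of larvae to compound plus PED6 / Test system: live zebrafish larvae aged 5-7 days, whole organism / Amount: 5 larvae per well / Read-out basis: visual per-well fluorescence inhibition score / Signal: visual fluorescence microscopy scoring of gall bladder, gut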
# [8] = inhibitors of Sendai virus-induced IRF3 signaling, primary screen, TLR/RLR signaling modifier project, cell-based, Sendai virus stimulus, luciferase, 10K MLSCN set (AID 602276); conditions: HEK293 RL24 IRF3 luciferase reporter, at 10 µM, stronger effect = higher value;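 also: firefly luciferase from ISG56 promoter only with Renilla not read in this screen; 0% = Sendai virus plus DMSO and 100% = medium plus DMSO without virus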
# [9] = inhibitors of poly I:C-induced TLR3 signaling, primary screen, cell-based, poly I:C stimulus, luciferase, 10K MLSCN set (AID 602277;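 active = inhibition of the reporter signal at or above 50%; inactive = inhibition below 50%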); conditions: HEK293-TLR3 RL24 IRF3 luciferase reporter, at 10 µM, stronger effect = higher value
# Chain of Voltage-gated potassium channel subunit beta-2 (Rattus norvegicus) (P62483 whole entry, looked up): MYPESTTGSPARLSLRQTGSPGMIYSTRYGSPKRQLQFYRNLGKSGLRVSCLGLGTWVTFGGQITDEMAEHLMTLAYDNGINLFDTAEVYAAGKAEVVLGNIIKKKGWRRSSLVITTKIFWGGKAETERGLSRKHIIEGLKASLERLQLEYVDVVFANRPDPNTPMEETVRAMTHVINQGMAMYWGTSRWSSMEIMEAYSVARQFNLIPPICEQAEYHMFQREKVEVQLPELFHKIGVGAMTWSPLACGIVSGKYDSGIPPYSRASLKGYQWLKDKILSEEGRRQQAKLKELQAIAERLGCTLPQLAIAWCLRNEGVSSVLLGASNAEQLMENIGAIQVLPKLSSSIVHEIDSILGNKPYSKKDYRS
# Chain of Alpha-2C adrenergic receptor (Homo sapiens) (P18825 whole entry, looked up): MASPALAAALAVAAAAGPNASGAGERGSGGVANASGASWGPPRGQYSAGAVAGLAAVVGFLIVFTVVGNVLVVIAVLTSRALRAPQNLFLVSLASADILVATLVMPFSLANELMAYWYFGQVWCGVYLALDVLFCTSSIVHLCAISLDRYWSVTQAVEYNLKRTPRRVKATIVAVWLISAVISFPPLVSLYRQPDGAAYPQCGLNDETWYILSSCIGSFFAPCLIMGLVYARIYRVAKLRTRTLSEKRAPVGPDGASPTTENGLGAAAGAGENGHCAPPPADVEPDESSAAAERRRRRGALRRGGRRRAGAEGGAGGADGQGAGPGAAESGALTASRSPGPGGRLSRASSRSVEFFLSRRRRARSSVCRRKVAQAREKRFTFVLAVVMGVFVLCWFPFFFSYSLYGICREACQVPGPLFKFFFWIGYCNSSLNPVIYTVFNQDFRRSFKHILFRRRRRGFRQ
SMILES,cell count [1],inhibition [1],inhibition of aggregation [2],nuclei count [2],inhibition [3],nuclei count [3],fluorescence slope [4],NADPH fluorescence slope [5],slope [6],outcome [7],inhibition [8],inhibition [9]
CSc1c(CC(=O)NCCO)n(C)c2ccccc12,575,-14% (inactive),8.4% (inactive),88%,-3.5% (inactive),105%,-0.338 (inactive),1.3e-05 (inactive),0.005 (inactive),inactive,1.14% (inactive),5.52% (inactive)
O=C(O)C(c1ccccc1)N1CCCC1 (configuration not stated),643,3.4% (inactive),-1.7% (inactive),108%,-110% (inactive),104%,-0.291 (inactive),-6.9e-06 (inactive),0.00482 (inactive),inactive,13% (inactive),8.7% (inactive)
COc1ccc(NC(=O)Cn2nnc(-c3ccccc3F)n2)cc1Cl,602,-9.3% (inactive),-0.1% (inactive),92.6%,-59.1% (inactive),107%,-0.382 (inactive),1.8e-05 (inactive),0.00543 (inactive),inactive,7.23% (inactive),38.7% (inactive)
Cc1ccc2nc(/C(C#N)=N/O)[nH]c2c1,627,-1.7% (inactive),-7.3% (inactive),112%,-34.1% (inactive),119%,-0.376 (inactive),-8.1e-05 (inactive),0.00426 (inactive),inactive,6.84% (inactive),6.68% (inactive)
O=C1c2oc3ccccc3c(=O)c2C(c2cccnc2)N1Cc1ccco1 (configuration not stated),389,-2.7% (inactive),-2.7% (inactive),110%,-107% (inactive),111%,-0.48 (inactive),-3.2e-05 (inactive),0.00687 (inactive),inactive,-0.371% (inactive),8.46% (inactive)
CCCc1cc(N2CCCC2)n2nc(C)c(-c3ccccc3)c2n1,531,-11% (inactive),-13.4% (inactive),112%,-22.9% (inactive),122%,-0.118 (inactive),9.3e-07 (inactive),0.00457 (inactive),inactive,14% (inactive),-0.253% (inactive)
Cc1ccc(C(O)c2nc3ccccc3n2C(C)C)cc1 (configuration not stated),304,-3.7% (inactive),11% (inactive),91.7%,28.8% (inactive),86.7%,-0.418 (inactive),-1.7e-05 (inactive),0.00388 (inactive),inactive,20% (inactive),11.8% (inactive)
O=C(CN1CCSCC1)N1CCc2[nH]c3ccc(Br)cc3c2C1,691,3.4% (inactive),21.5% (inactive),99.4%,28.3% (inactive),102%,-0.384 (inactive),-5.2e-05 (inactive),0.00508 (inactive),inactive,10.7% (inactive),7.8% (inactive)
CCN1CCN(c2nc3c(c(=O)n(C)c(=O)n3C)n2Cc2cccc3ccccc23)CC1,471,-6% (inactive),14.8% (inactive),85.1%,35.5% (inactive),80.6%,-0.46 (inactive),-5.6e-05 (inactive),0.00535 (inactive),inactive,12.4% (inactive),18.7% (inactive)
COc1cccc(Nc2nnc(SCC(=O)N3CC(C)OC(C)C3)s2)c1 (configuration not stated),448,4.8% (inactive),14.5% (inactive),73.5%,-19.6% (inactive),117%,-0.409 (inactive),-9.2e-05 (inactive),0.00562 (inactive),inactive,-1.41% (inactive),-10% (inactive)
Cc1csc(NC(=O)c2ccccc2C(=O)O)n1,418,9% (inactive),-16.7% (inactive),111%,-46.7% (inactive),116%,-0.358 (inactive),-6.8e-05 (inactive),0.00549 (inactive),inactive,5.94% (inactive),3.54% (inactive)
O=C(CSc1ccc(-c2ccccc2)nn1)N1CCOCC1,664,-5.6% (inactive),-24% (inactive),118%,57.9% (active),132%,-0.452 (inactive),-4.4e-05 (inactive),0.00495 (inactive),inactive,5.28% (inactive),-10.6% (inactive)
O=C(c1cnc2sccn2c1=O)N1CCc2ccccc2C1,438,-3% (inactive),4.4% (inactive),86.1%,-376% (inactive),102%,-0.398 (inactive),-5.3e-05 (inactive),0.00452 (inactive),inactive,-4.13% (inactive),99% (active)
COc1ccccc1-n1c(SCC(=O)NC(C)(C)C)nnc1-c1ccco1,662,-13.1% (inactive),6.2% (inactive),87.8%,-53% (inactive),117%,-0.504 (inactive),-2.6e-05 (inactive),0.0043 (inactive),inactive,10.4% (inactive),15.6% (inactive)
Cc1ccc(Nc2nc(N)nc(CN3CCN(Cc4ccc5c(c4)OCO5)CC3)n2)cc1,385,4.6% (inactive),54.3% (active),91.6%,-82.2% (inactive),102%,-0.367 (inactive),-4.6e-05 (inactive),0.00487 (inactive),inactive,1.9% (inactive),7.26% (inactive)
COc1ccc(-c2noc(CCCOc3ccccc3)n2)cc1OC,429,1.5% (inactive),21% (inactive),93%,-33% (inactive),134%,-0.473 (inactive),-1.6e-05 (inactive),0.00512 (inactive),inactive,-2.22% (inactive),-9.66% (inactive)
